Laboratory results as given in ChEMBL document CHEMBL2010694, “Indolyl and dihydroindolyl N-glycinamides as potent and in vivo active NPY5 antagonists” (Bioorg Med Chem Lett, 2012).
≈ marks a conversion by molar mass, not a printed value. Calls of active or inactive are those of the source. The rule behind the calls is not given here.

What was measured:
Liver microsomes [1] = assay: Intrinsic clearance in human liver microsomes at 1 uM by LC/MS analysis; type: ADME, Microsome
Summary of the method: (§1)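 Compound incubated with human or rat liver microsomes; reaction quenched with acetonitrile, centrifuged, and remaining drug in supernatant measured by LC/MS to estimate T1/2, from which intrinsic clearance was derived.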

Liver microsomes [2] = assay: Intrinsic clearance in rat liver microsomes at 1 uM by LC/MS analysis; type: ADME, Microsome; summary of the method: as §1
Brain = assay: Drug uptake in Sprague-Dawley rat brain at 10 mg/kg, po by LC-MS/MS analysis; type: ADME, organism-based; design: dose 10 mg/kg, route oral; conditions: in vivo, read-out: Drug uptake
Summary of the method: (§2)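 Male Sprague-Dawley rats (300–350 g), femoral artery cannulated; single 10 mg/kg oral dose in an appropriate vehicle, N = 3. Blood taken predose, 1, 2 and 4 h; brains then collected and stored at -80 °C. Equal portions of plasma or homogenized brain from the three rats pooled per time point, protein precipitated, quantified by LC/MS/MS.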

Plasma = assay: Plasma concentration in Sprague-Dawley rat at 10 mg/kg, po by LC-MS/MS analysis; type: ADME, organism-based; design: dose 10 mg/kg, route oral; conditions: in vivo; summary of the method: as §2
MDR [3] = assay: Apparent permeability from apical to basolateral side in MDCK cells expressing MDR; type: ADME, cell-based, Canis lupus familiaris; conditions: dog, MDCK-MDR1
Summary of the method: (§3)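 Bidirectional permeability (A–B and B–A) across a Pgp-overexpressing mdr-MDCK cell monolayer; efflux ratio derived from the two Papp values, given in 10^-6 cm/s.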

MDR [4] = assay: Apparent permeability from basolateral to apical side in MDCK cells expressing MDR; type: ADME, cell-based, Canis lupus familiaris; conditions: dog, MDCK-MDR1; summary of the method: as §3
[5] = Plasma concentration in Sprague-Dawley rat at 10 mg/kg, po after 1 hr by LC-MS/MS analysis; type: ADME, organism-based; design: dose 10 mg/kg, route oral; summary of the method: as §2
[6] = Drug uptake in Sprague-Dawley rat brain at 10 mg/kg, po after 1 hr by LC-MS/MS analysis; type: ADME, organism-based; design: dose 10 mg/kg, route oral; conditions: read-out: Drug uptake; summary of the method: as §2
[7] = Solubility of the compound at pH 7.4; type: physicochemical; conditions: buffer
[8] = Lipophilicity, log D of the compound at pH 7.4; type: physicochemical; conditions: buffer
Cytochrome P450 3A4 = Cytochrome P450 3A4 (Homo sapiens, UniProt P08684); assay: Inhibition of CYP3A4; type: ADME
Cytochrome P450 2C8 = target: T1, Cytochrome P450 2C8 (Homo sapiens, UniProt P10632); assay: Inhibition of CYP2C8; type: ADME
T1 sequence (P10632 whole entry): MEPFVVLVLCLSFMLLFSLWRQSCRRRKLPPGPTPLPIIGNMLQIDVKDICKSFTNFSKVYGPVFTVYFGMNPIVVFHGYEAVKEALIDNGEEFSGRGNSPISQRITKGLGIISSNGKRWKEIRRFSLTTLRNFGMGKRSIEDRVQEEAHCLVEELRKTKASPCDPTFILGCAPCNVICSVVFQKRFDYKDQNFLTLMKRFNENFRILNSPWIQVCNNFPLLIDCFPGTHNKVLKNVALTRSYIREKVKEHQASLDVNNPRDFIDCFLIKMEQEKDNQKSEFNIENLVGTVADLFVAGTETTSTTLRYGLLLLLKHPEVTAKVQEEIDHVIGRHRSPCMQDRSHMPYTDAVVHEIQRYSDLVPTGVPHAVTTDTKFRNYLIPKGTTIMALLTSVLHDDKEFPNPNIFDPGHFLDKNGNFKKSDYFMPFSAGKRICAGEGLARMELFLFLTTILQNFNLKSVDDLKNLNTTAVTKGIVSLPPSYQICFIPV

Cytochrome P450 1A2 = target: T2, Cytochrome P450 1A2 (Homo sapiens, UniProt P05177); assay: Inhibition of CYP1A2; type: ADME
T2 sequence (P05177 whole entry): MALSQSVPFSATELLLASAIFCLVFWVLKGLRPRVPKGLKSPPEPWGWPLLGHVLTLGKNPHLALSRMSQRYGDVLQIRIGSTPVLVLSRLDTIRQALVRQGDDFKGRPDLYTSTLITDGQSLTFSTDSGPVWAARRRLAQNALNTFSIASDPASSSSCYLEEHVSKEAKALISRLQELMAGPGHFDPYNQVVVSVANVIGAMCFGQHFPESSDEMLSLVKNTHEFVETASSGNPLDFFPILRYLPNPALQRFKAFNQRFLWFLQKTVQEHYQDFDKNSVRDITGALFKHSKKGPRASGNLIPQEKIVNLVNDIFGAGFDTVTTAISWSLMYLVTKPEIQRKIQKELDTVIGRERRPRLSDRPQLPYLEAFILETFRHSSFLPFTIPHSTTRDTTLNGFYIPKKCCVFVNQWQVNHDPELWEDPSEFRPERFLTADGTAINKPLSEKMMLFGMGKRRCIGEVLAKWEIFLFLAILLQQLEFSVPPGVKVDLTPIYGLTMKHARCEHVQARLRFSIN

Cytochrome P450 2C19 = Cytochrome P450 2C19 (Homo sapiens, UniProt P33261); assay: Inhibition of CYP2C19; type: ADME
[9] = Absolute oral bioavailability in Sprague-Dawley rat at 2 mg/kg after 24 hrs wash out period by HPLC analysis; type: ADME, organism-based; conditions: in vivo
Summary of the method: (§4)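 Male Sprague-Dawley rats (200–250 g), jugular and carotid artery cannulated; compound dissolved in 20% beta cyclodextrin, pH adjusted with methane sulfonic acid. Serial blood sampled at 12 time points over 24 h post dose by automated sampler; plasma from centrifugation analysed by HPLC; PK parameters by non-compartmental analysis of plasma concentration–time profile.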

[10] = Clearance in Sprague-Dawley rat blood at 2 mg/kg, po and 1 mg/kg, iv after 24 hrs wash out period by HPLC analysis; type: ADME, organism-based; conditions: whole blood; summary of the method: as §4
[11] = Cmax in Sprague-Dawley rat plasma at 2 mg/kg, po and 1 mg/kg, iv after 24 hrs wash out period by HPLC analysis; type: ADME, organism-based; summary of the method: as §4
[12] = Volume of distribution at steady state in Sprague-Dawley rat plasma at 2 mg/kg, po and 1 mg/kg, iv after 24 hrs wash out period by HPLC analysis; type: ADME, organism-based; conditions: read-out: Vdss; summary of the method: as §4
Rattus norvegicus [13] = assay: Antiobesity activity in cPP-induced feeding in Sprague-Dawley rat model assessed as reduction in food intake at 0.1 to 10 mg/kg, po measured 1 hr post cpp challenge; type: functional, organism-based
Summary of the method: (§5)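 Rats pretreated orally at 0.1, 1 or 10 mg/kg (vehicle 20% cyclodextrin) 1 h before intracerebroventricular infusion of Y5-selective peptide agonist cPP, 0.6 nmol in normal saline; food intake recorded, n = 7–14 per group.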

Rattus norvegicus [14] = assay: Antiobesity activity in po dosed cPP-induced feeding Sprague-Dawley rat model assessed as reduction in food intake measured 1 hr post cpp challenge; type: functional; summary of the method: as §5
[15] = Drug uptake in cPP-induced feeding Sprague-Dawley rat model brain at 0.1 mg/kg, po after 1 hr; type: ADME, organism-based; design: dose 0.1 mg/kg, route oral; conditions: read-out: Drug uptake
Summary of the method: (§6)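 Satellite animals from the cPP feeding study dosed orally at 0.1, 1 or 10 mg/kg; plasma (ng/mL) and brain (ng/g) levels measured 1 h after dosing.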

[16] = Drug uptake in cPP-induced feeding Sprague-Dawley rat model brain at 1 mg/kg, po after 1 hr; type: ADME, organism-based; design: dose 1 mg/kg, route oral; conditions: read-out: Drug uptake; summary of the method: as §6
[17] = Drug uptake in cPP-induced feeding Sprague-Dawley rat model brain at 10 mg/kg, po after 1 hr; type: ADME, organism-based; design: dose 10 mg/kg, route oral; conditions: read-out: Drug uptake; summary of the method: as §6
[18] = Plasma concentration in cPP-induced feeding Sprague-Dawley rat model at 0.1 mg/kg, po after 1 hr; type: ADME, organism-based; design: dose 0.1 mg/kg, route oral; summary of the method: as §6
[19] = Plasma concentration in cPP-induced feeding Sprague-Dawley rat model at 1 mg/kg, po after 1 hr; type: ADME, organism-based; design: dose 1 mg/kg, route oral; summary of the method: as §6
[20] = Plasma concentration in cPP-induced feeding Sprague-Dawley rat model at 10 mg/kg, po after 1 hr; type: ADME, organism-based; design: dose 10 mg/kg, route oral; summary of the method: as §6

Chain of Cytochrome P450 2C19 (P33261 whole entry): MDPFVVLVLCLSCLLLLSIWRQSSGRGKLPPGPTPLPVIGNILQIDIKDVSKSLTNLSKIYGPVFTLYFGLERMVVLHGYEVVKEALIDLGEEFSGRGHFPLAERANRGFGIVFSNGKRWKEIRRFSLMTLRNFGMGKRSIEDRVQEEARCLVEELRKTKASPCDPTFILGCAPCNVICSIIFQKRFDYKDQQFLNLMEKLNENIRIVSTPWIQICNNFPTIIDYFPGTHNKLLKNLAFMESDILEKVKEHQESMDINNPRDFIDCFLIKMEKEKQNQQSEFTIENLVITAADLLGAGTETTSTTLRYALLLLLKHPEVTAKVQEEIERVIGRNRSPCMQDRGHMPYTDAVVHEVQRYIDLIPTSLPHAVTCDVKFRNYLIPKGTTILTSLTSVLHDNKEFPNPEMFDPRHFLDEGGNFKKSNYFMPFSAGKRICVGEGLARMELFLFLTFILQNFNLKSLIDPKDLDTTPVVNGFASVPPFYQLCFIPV
Chain of Cytochrome P450 3A4 (P08684 whole entry): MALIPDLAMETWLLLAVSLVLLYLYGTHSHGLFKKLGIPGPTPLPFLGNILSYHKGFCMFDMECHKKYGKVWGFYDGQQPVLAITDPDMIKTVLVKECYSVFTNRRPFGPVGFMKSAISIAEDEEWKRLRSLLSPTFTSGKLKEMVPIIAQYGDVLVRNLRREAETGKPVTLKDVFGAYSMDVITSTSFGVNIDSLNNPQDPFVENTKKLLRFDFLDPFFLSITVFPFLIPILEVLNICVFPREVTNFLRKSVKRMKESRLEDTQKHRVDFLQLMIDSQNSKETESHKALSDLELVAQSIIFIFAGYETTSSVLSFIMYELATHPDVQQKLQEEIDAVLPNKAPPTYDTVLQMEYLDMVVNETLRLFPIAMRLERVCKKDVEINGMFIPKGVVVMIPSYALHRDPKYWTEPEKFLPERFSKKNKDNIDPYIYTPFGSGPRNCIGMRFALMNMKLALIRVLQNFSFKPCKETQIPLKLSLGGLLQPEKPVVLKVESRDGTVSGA

CC(C)S(=O)(=O)NC[C@H]1CC[C@H](NC(=O)CN2CCc3cc(Cl)ccc32)CC1
CLH (Liver microsomes [1]): 3.6 L/min
CLH (Liver microsomes [2]): 49 mL/min
concentration (Brain): 304 nM
concentration (Plasma): 5610 nM
Papp A→B (MDR [3]): 2.31 ×10⁻⁶ cm/s
Papp B→A (MDR [4]): 60.1 ×10⁻⁶ cm/s
concentration at 1 h [5]: 5470 nM
concentration at 1 h [6]: 295 nM
solubility [7]: 154 µM (≈ 65.9 µg/mL)
logD [8]: 3
IC50 (Cytochrome P450 3A4): 0.7 µM
IC50 (Cytochrome P450 2C8): 8.2 µM
IC50 (Cytochrome P450 1A2): > 40 µM
IC50 (Cytochrome P450 2C19): > 40 µM
bioavailability [9]: 100%
clearance [10]: 23.3 mL/min/kg
Cmax [11]: 700 ng/mL
Vd [12]: 1.9 L/kg
Activity (Rattus norvegicus [13]): Active
Activity (Rattus norvegicus [14]): Dose-dependent effect
minimal effective dose (Rattus norvegicus [14]; read-out: MED): < 0.1 mg/kg
concentration at 1 h [15]: 11 ng/g
concentration at 1 h [16]: 104 ng/g
concentration at 1 h [17]: 151 ng/g
concentration at 1 h [18]: 76 ng/mL
concentration at 1 h [19]: 516 ng/mL
concentration at 1 h [20]: 1700 ng/mL
